Read-outs that look alike come from different tables or passages of the source. One block for each molecule: values may come before it.
Columns and labels:
[1] = Free calcium concentration in bath medium by calcium ion selective electrode; assay type: physicochemical; conditions: agonist concentrations above 100 µM; Mg^2+-free buffer, Ca^2+ fixed at 950 µM
Summary of the method: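 Free Ca2+ read with a Ca2+-selective electrode. Mg2+-free buffer: 147 mM NaCl, 3 mM KCl, 10 mM glucose, 10 mM HEPES, pH 7.35, with 0.95 mM Ca2+. ATP or BzATP at 0, 1, 3.2, 10, 32, 100 and 320 µM, diluted from 10 mM aqueous stocks. Millivolt readings converted using a semilogarithmic standard curve. Means of three experiments.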

rat P2X7R = molecular target: T1, rat P2X7R (Rattus norvegicus, UniProt Q64663); assay type: cell-based
T1 sequence (Q64663 1-595): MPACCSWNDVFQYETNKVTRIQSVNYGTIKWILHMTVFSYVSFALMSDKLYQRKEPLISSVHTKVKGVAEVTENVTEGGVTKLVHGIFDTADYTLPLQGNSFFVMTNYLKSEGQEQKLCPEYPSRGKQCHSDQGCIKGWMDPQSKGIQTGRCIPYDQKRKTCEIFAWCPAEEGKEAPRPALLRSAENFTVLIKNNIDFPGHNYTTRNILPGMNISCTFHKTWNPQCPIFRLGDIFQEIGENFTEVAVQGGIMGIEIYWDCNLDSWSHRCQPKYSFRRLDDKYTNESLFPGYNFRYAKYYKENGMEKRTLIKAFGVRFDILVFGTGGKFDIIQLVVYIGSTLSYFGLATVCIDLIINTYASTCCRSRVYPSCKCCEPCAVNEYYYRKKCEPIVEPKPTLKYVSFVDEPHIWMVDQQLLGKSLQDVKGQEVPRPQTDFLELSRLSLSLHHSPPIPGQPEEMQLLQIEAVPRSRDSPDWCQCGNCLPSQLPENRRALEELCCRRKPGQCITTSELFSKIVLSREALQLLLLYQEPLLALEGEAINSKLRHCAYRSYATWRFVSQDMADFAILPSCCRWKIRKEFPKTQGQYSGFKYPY

rP2X7R-H130A mutant = assay type: cell-based, rat; conditions: 100 µM BzATP; 10 mM Ca^2+ vs Ca^2+-deficient medium
Summary of the method: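 Rat P2X7R-H130A mutant transfected into HEK293 cells (2 µg DNA, Lipofectamine 2000, serum-free Opti-MEM 4.5 h, then 24–48 h), replated 2–10 h, EGFP-positive cells chosen. Whole-cell patch clamp at room temperature, −60 mV hold. Pipette: 145 mM NaCl, 10 mM EGTA, 10 mM HEPES, pH 7.35. Bath: Krebs-Ringer-like, 1 mM MgCl2, pH 7.35. 100 µM BzATP given in Ca2+-deficient or 10 mM Ca2+ medium. Four experiments, mean ± SEM.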

free Ca^2+ concentration in presence of BzATP relative to ATP (higher) [1]: 2–3%
Molecule: 2’(3′)-O-4-benzoylbenzoyl)ATP [BzATP]

rightward shift in agonist (ATP, BzATP) dose-response (rat P2X7R; naive receptors, 2-mM Ca^2+-containing vs Ca^2+-deficient medium, 1 mM Mg^2+): ~0.5 log units
Molecule: [Ca+2] [Ca^2+, calcium]
decrease in the peak amplitude of current (rP2X7R-H130A mutant): 15 fold

time for effect on receptor deactivation (rat P2X7R; 100 µM A438079 applied during washout of 100 µM BzATP, Ca^2+-containing and Ca^2+-deficient medium): ~0.8 s | potency relative to ATP (rat P2X7R; higher potency than ATP at rat receptor): ~3,000 fold | potency relative to BzATP (rat P2X7R; higher potency than BzATP at rat receptor): 200 fold | current generated when applied alone (rat P2X7R; no agonist, unpublished data): did not generate any current | IC50 (rat P2X7R; read-out: IC50, inhibition of current, cells stimulated with 32 µM BzATP): ~300 nM | IC50 (rat P2X7R; read-out: IC50, reduction of peak amplitude of current, applied together with 3.2 mM ATP, estimated): ~1000 nM
Molecule: Clc1cccc(-c2nnnn2Cc2cccnc2)c1Cl [A438079]

Source: PMC3182445 (The Journal of General Physiology, 2011)
